Results published in PMC7497807 (Blood cancer discovery, 2020).
No end group written: not given here.

Biological target: T1, MBP-ENL (Homo sapiens, UniProt Q03111)
T1 sequence (Q03111 1-559): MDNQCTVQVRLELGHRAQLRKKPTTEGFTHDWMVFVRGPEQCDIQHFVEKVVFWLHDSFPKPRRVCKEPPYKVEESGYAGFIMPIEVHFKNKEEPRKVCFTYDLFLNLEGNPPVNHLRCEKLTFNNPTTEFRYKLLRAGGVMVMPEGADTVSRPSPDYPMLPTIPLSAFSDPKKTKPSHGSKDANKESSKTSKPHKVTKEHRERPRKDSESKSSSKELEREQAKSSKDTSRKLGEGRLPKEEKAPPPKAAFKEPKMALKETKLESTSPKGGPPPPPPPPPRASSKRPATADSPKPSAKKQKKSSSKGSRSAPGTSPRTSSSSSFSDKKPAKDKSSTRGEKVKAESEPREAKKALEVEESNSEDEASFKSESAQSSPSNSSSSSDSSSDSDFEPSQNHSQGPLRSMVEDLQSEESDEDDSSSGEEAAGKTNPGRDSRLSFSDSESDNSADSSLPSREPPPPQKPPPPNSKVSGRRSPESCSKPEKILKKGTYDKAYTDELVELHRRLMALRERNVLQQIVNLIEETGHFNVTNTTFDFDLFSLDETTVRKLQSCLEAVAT
Assay: FA binding of fluorescein-labeled peptides to MBP-ENL
Settings: fluorescence anisotropy, fluorescein-labeled peptide, MBP-ENL versus MBP-AF9
Procedure, shortened: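 Fluorescence anisotropy titrations of fluoresceinated peptides spanning the AF9-binding motif of each binding partner, run with MBP-ENL and, in parallel, MBP-AF9. A KD was obtained for each protein–peptide pair, and the fold change was taken as AF9 KD/ENL KD. Each measurement was run in three replicates, with error given as SEM.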

FITC-CBX8: fluorescein-labeled CBX8 peptide (AQGGRPSLIARIPVARILGDPEEE; also: fluorescein-labeled, attachment not given here)
affinity for ENL compared with affinity for AF9 (in words): substantial enhancement in binding
